Activity calls are given as the source filed them. The calls are words filed in the database; no cut-off is given here.
Legend:
[1] = target: T1, CREB-binding protein/Histone acetyltransferase p300 (Homo sapiens) (UniProt Q09472+Q92793); assay: Protac activity at p300/CBP degradation in human MM1.S cells assessed as amount p300 remaining at 10 uM incubated for 24 hrs by pulldown-based Western blot analysis; assay type: cell-based
In short: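 MM1.S cells at 2 × 10^6 cells/well in RPMI 1640, pre-incubated 24 h at 37 °C, 5% CO2, then exposed 24 h at 1, 5 or 10 µM. RIPA lysates run on 3–8% tris-acetate SDS gels and probed for p300 and β-actin. Band intensity expressed relative to the lane's DMSO vehicle and β-actin loading control.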

[2] = tested on: MM1.S; assay: Antiproliferative activity against human MM1.S cells assessed as reduction in cell proliferation incubated for 72 hrs by MTS assay; assay type: functional, cell-based
In short: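 MM1.S cells seeded at 2 × 10^5 cells/well, exposed 72 h in triplicate across 12.5–500 nM. Proliferation read by MTS dye absorbance. EC50 fitted with an [inhibitor] vs. normalized response model; uncertainty given as standard error.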

[3] = target: T1, CREB-binding protein/Histone acetyltransferase p300 (Homo sapiens); assay: Binding affinity to p300/CBP in human OPM-2 cell lysate assessed as p300 pull down and measured after 12 hrs by pulldown-based Western blot analysis; assay type: subcellular
In short: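 Biotinylated ligands coupled to streptavidin magnetic beads for 3 h at room temperature in 50 mM Tris pH 7.5, 300 mM NaCl, 0.05% NP40. Beads then incubated with OPM2 cell lysate overnight at 4°C, washed in binding buffer, boiled off in SDS loading buffer. Bound p300 detected by SDS-PAGE and anti-p300 immunoblot.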

T1 sequence (Q09472 whole entry, looked up): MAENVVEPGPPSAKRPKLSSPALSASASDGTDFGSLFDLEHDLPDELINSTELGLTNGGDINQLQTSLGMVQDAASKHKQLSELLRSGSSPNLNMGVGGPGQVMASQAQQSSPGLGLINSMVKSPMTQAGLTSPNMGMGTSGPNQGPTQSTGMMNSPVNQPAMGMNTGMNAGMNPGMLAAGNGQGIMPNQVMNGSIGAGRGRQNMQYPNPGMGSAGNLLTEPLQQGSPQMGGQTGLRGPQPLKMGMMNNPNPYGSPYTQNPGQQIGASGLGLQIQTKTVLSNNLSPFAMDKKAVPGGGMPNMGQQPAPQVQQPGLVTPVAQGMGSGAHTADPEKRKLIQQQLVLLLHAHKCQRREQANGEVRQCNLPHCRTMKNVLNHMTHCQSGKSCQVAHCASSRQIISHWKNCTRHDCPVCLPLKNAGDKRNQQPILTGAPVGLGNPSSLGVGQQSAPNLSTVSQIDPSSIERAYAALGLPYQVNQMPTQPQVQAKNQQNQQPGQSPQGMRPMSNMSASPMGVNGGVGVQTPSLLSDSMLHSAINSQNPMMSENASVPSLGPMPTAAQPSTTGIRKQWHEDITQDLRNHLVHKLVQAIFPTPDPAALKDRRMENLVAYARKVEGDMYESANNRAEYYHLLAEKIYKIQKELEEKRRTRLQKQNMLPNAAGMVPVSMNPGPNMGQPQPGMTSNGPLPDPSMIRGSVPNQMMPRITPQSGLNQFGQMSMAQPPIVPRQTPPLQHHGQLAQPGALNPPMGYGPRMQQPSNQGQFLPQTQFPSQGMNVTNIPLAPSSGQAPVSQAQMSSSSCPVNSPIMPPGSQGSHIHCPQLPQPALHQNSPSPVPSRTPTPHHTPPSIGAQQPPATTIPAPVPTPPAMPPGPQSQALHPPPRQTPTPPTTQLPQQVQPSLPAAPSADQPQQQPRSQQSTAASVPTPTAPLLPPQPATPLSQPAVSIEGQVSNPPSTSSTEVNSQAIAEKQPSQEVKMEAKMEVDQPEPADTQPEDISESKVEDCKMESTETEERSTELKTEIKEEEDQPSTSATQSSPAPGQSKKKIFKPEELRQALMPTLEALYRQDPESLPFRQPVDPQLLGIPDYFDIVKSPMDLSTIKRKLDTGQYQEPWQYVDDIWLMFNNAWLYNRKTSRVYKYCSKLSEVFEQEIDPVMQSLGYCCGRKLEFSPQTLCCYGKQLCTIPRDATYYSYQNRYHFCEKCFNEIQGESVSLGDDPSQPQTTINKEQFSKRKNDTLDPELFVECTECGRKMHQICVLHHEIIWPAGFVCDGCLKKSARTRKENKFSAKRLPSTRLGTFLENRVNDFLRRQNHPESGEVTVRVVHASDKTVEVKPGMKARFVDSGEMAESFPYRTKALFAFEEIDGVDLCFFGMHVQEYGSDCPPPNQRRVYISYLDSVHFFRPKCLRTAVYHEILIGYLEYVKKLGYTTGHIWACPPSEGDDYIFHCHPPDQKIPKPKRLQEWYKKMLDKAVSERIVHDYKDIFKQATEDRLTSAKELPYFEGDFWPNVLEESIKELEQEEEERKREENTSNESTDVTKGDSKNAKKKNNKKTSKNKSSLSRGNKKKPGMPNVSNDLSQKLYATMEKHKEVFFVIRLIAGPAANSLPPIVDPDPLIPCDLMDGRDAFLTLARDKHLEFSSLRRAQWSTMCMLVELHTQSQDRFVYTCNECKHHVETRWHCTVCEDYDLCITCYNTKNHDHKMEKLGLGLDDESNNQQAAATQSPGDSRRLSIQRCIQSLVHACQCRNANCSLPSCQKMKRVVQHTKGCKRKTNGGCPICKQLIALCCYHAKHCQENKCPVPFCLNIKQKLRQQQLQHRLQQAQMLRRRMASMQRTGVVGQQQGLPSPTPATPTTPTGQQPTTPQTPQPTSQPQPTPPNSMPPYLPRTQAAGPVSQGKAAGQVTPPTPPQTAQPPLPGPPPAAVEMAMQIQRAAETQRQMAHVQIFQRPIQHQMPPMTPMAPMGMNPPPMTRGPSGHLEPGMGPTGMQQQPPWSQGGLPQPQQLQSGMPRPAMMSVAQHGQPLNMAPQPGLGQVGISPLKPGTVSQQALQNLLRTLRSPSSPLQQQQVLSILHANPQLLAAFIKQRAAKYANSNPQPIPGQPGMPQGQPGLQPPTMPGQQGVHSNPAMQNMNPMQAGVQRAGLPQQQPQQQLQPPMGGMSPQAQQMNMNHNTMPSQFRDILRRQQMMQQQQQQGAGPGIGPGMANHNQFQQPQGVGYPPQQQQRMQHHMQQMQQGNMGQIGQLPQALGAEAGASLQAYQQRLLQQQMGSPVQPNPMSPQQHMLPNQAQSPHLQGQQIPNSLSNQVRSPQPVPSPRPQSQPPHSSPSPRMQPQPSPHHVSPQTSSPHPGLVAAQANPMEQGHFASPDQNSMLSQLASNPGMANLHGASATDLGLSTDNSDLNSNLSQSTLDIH
T1 sequence (Q92793 whole entry, looked up): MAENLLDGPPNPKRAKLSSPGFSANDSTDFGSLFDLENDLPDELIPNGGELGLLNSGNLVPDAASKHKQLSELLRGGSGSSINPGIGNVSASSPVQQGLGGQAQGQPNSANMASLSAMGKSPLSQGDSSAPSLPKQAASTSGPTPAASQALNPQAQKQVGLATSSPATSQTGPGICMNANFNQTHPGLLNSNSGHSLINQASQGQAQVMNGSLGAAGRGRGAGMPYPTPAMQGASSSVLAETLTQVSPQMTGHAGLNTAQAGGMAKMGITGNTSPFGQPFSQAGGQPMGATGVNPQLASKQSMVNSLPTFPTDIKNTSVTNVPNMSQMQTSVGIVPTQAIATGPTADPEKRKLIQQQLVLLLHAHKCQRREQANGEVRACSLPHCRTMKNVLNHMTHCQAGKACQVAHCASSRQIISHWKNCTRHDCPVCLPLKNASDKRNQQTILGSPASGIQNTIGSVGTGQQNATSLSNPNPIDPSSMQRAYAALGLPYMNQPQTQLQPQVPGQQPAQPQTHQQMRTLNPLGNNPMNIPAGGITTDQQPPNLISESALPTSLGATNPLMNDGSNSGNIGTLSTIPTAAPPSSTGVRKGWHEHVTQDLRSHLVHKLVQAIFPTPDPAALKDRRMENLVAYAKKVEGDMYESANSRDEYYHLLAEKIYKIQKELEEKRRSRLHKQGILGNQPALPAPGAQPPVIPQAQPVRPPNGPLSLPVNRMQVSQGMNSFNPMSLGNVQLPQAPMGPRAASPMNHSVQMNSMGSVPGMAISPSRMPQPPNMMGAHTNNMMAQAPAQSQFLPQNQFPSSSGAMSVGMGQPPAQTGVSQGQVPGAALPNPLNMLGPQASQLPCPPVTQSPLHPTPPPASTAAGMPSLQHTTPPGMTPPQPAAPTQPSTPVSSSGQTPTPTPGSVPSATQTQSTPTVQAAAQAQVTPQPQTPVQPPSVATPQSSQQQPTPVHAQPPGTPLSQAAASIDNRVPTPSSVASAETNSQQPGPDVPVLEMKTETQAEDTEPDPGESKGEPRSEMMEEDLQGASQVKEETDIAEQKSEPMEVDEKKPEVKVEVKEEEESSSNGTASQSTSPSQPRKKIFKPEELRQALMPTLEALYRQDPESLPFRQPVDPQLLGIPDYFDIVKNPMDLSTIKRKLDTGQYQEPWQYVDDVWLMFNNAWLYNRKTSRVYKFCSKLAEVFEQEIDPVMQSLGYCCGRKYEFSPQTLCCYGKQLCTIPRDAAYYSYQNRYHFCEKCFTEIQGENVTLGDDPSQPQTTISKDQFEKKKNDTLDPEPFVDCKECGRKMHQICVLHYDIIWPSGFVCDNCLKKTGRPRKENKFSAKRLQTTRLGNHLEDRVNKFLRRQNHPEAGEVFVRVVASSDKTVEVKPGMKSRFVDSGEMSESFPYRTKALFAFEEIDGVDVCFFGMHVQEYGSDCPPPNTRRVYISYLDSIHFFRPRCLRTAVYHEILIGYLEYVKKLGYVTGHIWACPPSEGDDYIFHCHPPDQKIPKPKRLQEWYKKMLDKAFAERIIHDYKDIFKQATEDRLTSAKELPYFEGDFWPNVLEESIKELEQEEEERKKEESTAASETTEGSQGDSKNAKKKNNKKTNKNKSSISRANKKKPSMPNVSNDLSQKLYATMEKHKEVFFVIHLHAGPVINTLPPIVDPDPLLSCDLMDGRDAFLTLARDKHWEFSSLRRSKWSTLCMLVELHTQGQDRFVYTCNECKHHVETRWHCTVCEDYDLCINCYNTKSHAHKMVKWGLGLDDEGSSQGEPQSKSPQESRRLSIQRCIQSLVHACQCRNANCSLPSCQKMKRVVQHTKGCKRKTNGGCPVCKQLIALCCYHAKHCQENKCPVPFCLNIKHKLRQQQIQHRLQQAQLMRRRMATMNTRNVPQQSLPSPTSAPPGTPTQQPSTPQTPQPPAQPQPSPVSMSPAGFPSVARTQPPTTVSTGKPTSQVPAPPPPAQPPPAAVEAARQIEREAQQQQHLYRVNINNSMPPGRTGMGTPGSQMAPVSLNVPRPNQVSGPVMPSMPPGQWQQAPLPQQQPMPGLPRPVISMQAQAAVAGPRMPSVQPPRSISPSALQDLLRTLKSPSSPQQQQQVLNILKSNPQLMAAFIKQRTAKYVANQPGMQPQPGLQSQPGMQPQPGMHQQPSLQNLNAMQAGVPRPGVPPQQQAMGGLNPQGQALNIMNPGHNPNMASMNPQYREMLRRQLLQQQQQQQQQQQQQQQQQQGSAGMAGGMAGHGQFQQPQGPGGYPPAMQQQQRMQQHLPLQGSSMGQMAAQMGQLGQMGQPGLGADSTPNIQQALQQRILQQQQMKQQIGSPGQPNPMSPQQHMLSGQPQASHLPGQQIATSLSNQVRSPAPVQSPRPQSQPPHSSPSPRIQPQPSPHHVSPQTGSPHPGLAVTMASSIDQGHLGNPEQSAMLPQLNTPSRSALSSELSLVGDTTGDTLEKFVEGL

`C[C@H](N(Cc1ccc(F)cc1)C(=O)CN1C(=O)O[C@@]2(CCc3cc(NC(=O)NCCOCCOCCOCCNc4cccc5c4C(=O)N(C4CCC(=O)NC4=O)C5=O)ccc32)C1=O)C(F)(F)F` (stereo partly drawn) was tested, and the Activity [1] was 18%.
With `C[C@H](N(Cc1ccc(F)cc1)C(=O)CN1C(=O)O[C@@]2(CCc3cc(NC(=O)NCCOCCOCCOCCOCCNc4cccc5c4C(=O)N(C4CCC(=O)NC4=O)C5=O)ccc32)C1=O)C(F)(F)F` (stereo partly drawn) the EC50 [2] was 0.422 µM and the Activity [1] was 9%.
Work on `C[C@H](N(Cc1ccc(F)cc1)C(=O)CN1C(=O)O[C@@]2(CCc3cc(NC(=O)NCCCCNc4cccc5c4C(=O)N(C4CCC(=O)NC4=O)C5=O)ccc32)C1=O)C(F)(F)F` (stereo partly drawn) yielded an Activity [1] of 42%.
`C[C@H](N(Cc1ccc(F)cc1)C(=O)CN1C(=O)O[C@@]2(CCc3cc(NC(=O)NCCOCCOCCNc4cccc5c4C(=O)N(C4CCC(=O)NC4=O)C5=O)ccc32)C1=O)C(F)(F)F` (stereo partly drawn) gave an EC50 [2] of 0.294 µM and an Activity [1] of 49%.
`CNC(=O)Nc1ccc2c(c1)CC[C@@]21OC(=O)N(CC(=O)N(Cc2ccc(F)cc2)[C@@H](C)C(F)(F)F)C1=O` [A-485] was tested, and the EC50 [2] was 0.139 µM and the Activity [3] was “Active”.

— ChEMBL document CHEMBL5107978, “Identification of ligand linkage vectors for the development of p300/CBP degraders” (RSC Med Chem, 2022)
